Experimental data as given in publication PMC4390068 (Medicinal chemistry research : an international journal for …, 2014).
“Also recorded” adds a separate entry of the source. Read-outs that look alike come from different tables or passages of the source.

Tests used:
[1] = tested on: iNOS protein expression in LPS-activated BV-2 microglial cells; experiment: Inducible NOS protein expression by immunohistochemistry; assay type: cell-based, murine; conditions: LPS-activated BV-2 cells; 4.4 and 8.9 µM chalcone (1)
Method in brief: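 LPS (E. coli O111:B4, 1 µg/ml, 24 h) activated BV-2 cells at 0.5 × 10^6 cells/ml in phenol-red-free DMEM with 5 % FBS and 3 mM L-glutamine. Test compound came from DMSO stock diluted in HBSS + 5 mM HEPES pH 7.4, with final DMSO <0.5 %. Cells were fixed (4 % paraformaldehyde), permeabilised (0.1 % Triton X-100/PBS) and given rabbit N-terminal anti-iNOS, then Alexa Fluor 488 anti-rabbit (each 2 h, 37 °C), with propidium iodide counterstain and confocal imaging. Dexamethasone 1 µM served as comparator.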

[2] = tested on: LPS-activated BV-2 microglial cells; experiment: NO; assay type: cell-based, murine; conditions: for IC50: read-out: LPS-NO2 IC50
[3] = Cell viability by resazurin; assay type: cell-based; conditions: mouse
[4] = tested on: LPS-stimulated BV-2 microglia cells; experiment: Inflammatory cytokines Multi-Analyte ELISArray MEM-004A; assay type: cell-based, murine; conditions: LPS-activated BV-2 cells, 24 h supernatant
Method in brief: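 BV-2 cells were activated with E. coli O111:B4 LPS (1 µg/ml) plus test compound (final DMSO <0.5 %). Supernatants taken at 24 h were stored at −20 °C, then incubated with capture antibodies and mixed antigen standards (2 h, RT), biotinylated detection antibodies (1 h, RT), avidin–HRP (30 min) and development reagent. Absorbance was read at 450 nm, corrected at 570 nm. Results are % of LPS controls, mean ± STD, n = 2, Student's t test.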

## COc1cc(/C=C/C(=O)c2ccc(OC)c(OC)c2O)cc(OC)c1OC [Compound 1, 2′-hydroxy-3,4,5,3′,4′-pentamethoxychalcone]
[1]
  iNOS protein expression: reducing iNOS protein expression; also recorded: reduction of iNOS protein
[2]; BV-2 cells, LPS 1 µg/ml
  NO inhibition / anti-inflammatory effect (in words): complete inhibition of NO
[3]; BV-2 microglial cells
  CC50: 18.3 µM
[4]
  IL-1α production and release: attenuated
  IL-6 production and release: attenuated
  IL-10 production and release: attenuated

## C[C@@H]1C[C@H]2[C@@H]3CCC4=CC(=O)C=C[C@]4(C)[C@@]3(F)[C@@H](O)C[C@]2(C)[C@@]1(O)C(=O)CO [Dexamethasone, reference compound]
[3]
  CC50: > 50 µM

## CC(=N)NCCCC[C@H](N)C(=O)O [L-NIL, L-N6-(1-iminoethyl)lysine, reference compound]
[2]; Mus musculus, BV-2, 24 h
  IC50: 3.1 µM

## COc1cc(/C=C/C(=O)c2ccccc2O)cc(OC)c1OC [Compound 2, 2′-hydroxy-3,4,5-trimethoxychalcone]
[2]; BV-2 cells, LPS 1 µg/ml, 24 h, regression of min. 5 concentrations below 40 µM, n = 4
  IC50: 2.2 µM
